# Compounds with a hit are over-represented: about 1.3% of the library has one in this group of screens.
# LEDGF integ inh = blockers of LEDGF/p75-dependent integrase strand transfer – biochemical, TR-FRET, high throughput, primary screen; inhibition, % at 3.7 µM; TR-FRET IN-LEDGF/p75 DNA integration, Eu/Cy5; HIV-1 integrase (with human LEDGF/p75); AID 743269, 2014; actives 0.64% (n = 370,000);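 active means inhibition above the screen-wide mean plus 3 SD, cut at about 13% in these data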;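 further: signal is the Cy5 over europium emission ratio at 671 and 618 nm; 0% = plate median of compound wells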
# TDP2 absorb = human TDP2 enzyme inhibitors, primary screen, biochemical, epi absorbance, recombinant enzyme. actives 0.34% (n = 370,000). inhibition, % at 12.8 µM. AID 720702, 2013. T5PNP hydrolysis, p-nitrophenol absorbance 415 nm;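 active means inhibition above the mean of all tested compounds plus 3 SD, set per campaign, cut at about 25% in these data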;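 further: 0% = DMSO with enzyme and 100% = buffer with substrate but no TDP2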
#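 Test system: Human TDP2 enzyme | Reagent: 5 mM T5PNP | Compound dosing: 12.8 µM single point, 1% DMSO | Incubation: Enzyme reaction with compound for 2 h at 37 °C | Technique: p-Nitrophenol epi absorbance | Read-out: % inhibition relative to enzyme-containing and enzyme-free wells | Benchmarks: High control without enzyme, low control DMSO plus TDP2 | Replicates: Singlicate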
# ASAP1 inh = inhibitors of human ASAP1 ArfGAP activity, primary screen, biochemical, fluorescence polarization; ASAP1-stimulated ARF1 GTP hydrolysis, GDP FP detection; inhibition, % at 16.5 µM; actives 0.19% (n = 360,000); in the data active means inhibition above about 25%;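 further: 0% = vehicle with enzyme and substrate and 100% = no enzyme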
# CASP6 VEID inh = human caspase-6 inhibitors, primary screen, biochemical, VEID-R110 fluorescence, single point, set 2; P55212; inhibition, % at 12.5 µM; purified caspase-6, Z-VEID-R110 cleavage fluorescence; actives 0.53% (n = 350,000);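 active means mean inhibition across replicates at least about 35%, with every replicate also reaching that limit, limit read from the data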;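 further: 0% = median of neutral control wells and 100% = no fluorescence left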
# Target sequence (P55212 24-179 limits assumed): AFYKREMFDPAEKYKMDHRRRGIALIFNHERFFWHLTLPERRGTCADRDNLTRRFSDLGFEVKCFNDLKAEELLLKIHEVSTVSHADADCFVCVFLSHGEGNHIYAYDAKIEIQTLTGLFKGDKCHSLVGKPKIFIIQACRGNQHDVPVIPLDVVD
# Target sequence (P55212 194-293 limits assumed): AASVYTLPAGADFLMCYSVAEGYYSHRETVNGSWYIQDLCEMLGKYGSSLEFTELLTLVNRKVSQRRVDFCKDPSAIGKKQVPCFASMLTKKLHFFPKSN
# ARFGAP1 inhibitor = inhibitors of rat ARFGAP1 GAP activity, primary screen, biochemical, fluorescence polarization, GDP tracer | ADP-ribosylation factor GTPase-activating protein 1 (Rattus norvegicus), Q62848 | Arfgap1-stimulated ARF1 GTP hydrolysis, GDP FP detection | inhibition, % at 16.5 µM | actives 0.26% (n = 360,000);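 active means inhibition above a per-plate limit, mean inhibition of low control wells plus 3 SD, cut at about 25% in these data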;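 further: 0% = DMSO wells with enzyme and 100% = wells lacking Arfgap1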
# Target sequence (Q62848 1-136 limits assumed): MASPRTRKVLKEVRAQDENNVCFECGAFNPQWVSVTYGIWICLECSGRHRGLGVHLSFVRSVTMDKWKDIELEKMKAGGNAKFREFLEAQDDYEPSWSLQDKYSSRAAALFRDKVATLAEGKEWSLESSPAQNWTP
#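 Material: rat Arfgap1 catalytic domain, aa 1-136; also added: human ARF1(Δ1-17)-GTP substrate; compound dosing: one concentration, 16.5 µM, DMSO 1.26%; incubation: GTP hydrolysis reaction 2 h at 25 °C; measured by: Tracer-displacement fluorescence polarization with EDTA stop, 620/688 nm; evaluation: % inhibition from polarization; repeats: one replicate per compound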
# * hit, by the source's call; nt = not tested or not shown.
SMILES,LEDGF integ inh,TDP2 absorb,ASAP1 inh,CASP6 VEID inh,ARFGAP1 inhibitor
COC(=O)c1ccccc1-c1ccc(/C=N/NC(N)=O)o1,1,11,2,-5,7
COc1ccc(C(=O)Nc2ccccc2N2CCOCC2)cc1Br,3,4,-22,1,-4
Cc1cc(C)cc(OCCNC(=O)c2cc(S(=O)(=O)N3CCOCC3)ccc2F)c1,-6,-6,-9,-1,0
O=C(CSc1ncnc2sccc12)NCc1ccc2c(c1)OCO2,-6,-14,-3,5,2
O=C(O)c1[nH]c2ccccc2c1C(c1cc(Cl)cc([N+](=O)[O-])c1O)c1c(C(=O)O)[nH]c2ccccc12,14*,23,-36,8,-40
Cc1ccc(S(=O)(=O)Cc2ccc(C(=O)O)o2)cc1,8,-5,-5,52*,-1
C=CCSc1nc2c(N)ncnc2n1C1OC(CO)C(O)C1O (stereo unspecified),1,-2,2,0,11
CCOc1cc(/C=C2\C(=N)N3N=C(S(C)(=O)=O)SC3=NC2=O)ccc1OCCOc1cccc(OC)c1,1,13,-4,45*,-5
O=C(Nc1cccnc1Cl)c1ccc(=O)oc1,11,15,-9,54*,-14
O=C(CSCc1c(Cl)cccc1Cl)NCc1ccccn1,-3,8,5,1,-3
O=C(Nc1ccc(OC(F)F)c(Cl)c1)Nc1ccc2c(c1)OCO2,-3,-15,-3,nt,-2
CCOC(=O)C1=C(COC(=O)/C=C/c2ccco2)NC(=O)NC1C (stereo unspecified),11,-12,-5,61*,-1
COc1ccc(C(=O)C2CCN(C(=O)c3ccc(OC)cc3)CC2)cc1,2,11,-2,-1,3
Cc1cccc(NC(=O)c2cccc(N3C(=O)C4CCC(C)CC4C3=O)c2)c1C (stereo unspecified),-6,0,3,0,-2
COc1ccc(C(=O)Nc2ccc3ccccc3c2)c(OC)c1,3,10,-3,43*,12
CCC1C(=O)N=C(SCC(=O)Nc2nc3ccccc3s2)NC1=O (stereo unspecified),-5,-9,-11,40*,-10
CN1CCN(CC(=O)Nc2ccc(Cl)cc2Cl)CC1,-1,6,-17,43*,-2
COc1cc(Cl)c(C)cc1NC(=O)CSc1sc2c(O)cc(=O)[nH]c2c1C#N,11,0,-5,26,2
CCN1CCN(Cc2ccc(NC(=O)c3cc(NC(=O)c4cc(-c5ccc(OC)cc5)n[nH]4)cc(OC)c3)cc2C(F)(F)F)CC1,-1,3,26*,3,31*
C[C@H]1CN([C@@H](C)CO)C(=O)c2cc(NC(=O)c3ccncc3)ccc2O[C@H]1CN(C)S(=O)(=O)c1cn(C)cn1,nt,nt,nt,-1,nt
COc1ccc(OC)c(NC(=O)C(C)N2c3cccc4cccc(c34)S2(=O)=O)c1 (stereo unspecified),30*,-15,2,3,9
CCOc1cc2[nH]c(=S)n(CCC(=O)NCc3ccco3)c(=O)c2cc1OCC,-6,-8,-2,2,-13
CC(C)=CCC/C(C)=C/CC/C(C)=C/CC/C(C)=C/CC1=C(C)C(=O)c2ccccc2C1=O,0,-1,-2,nt,2
COc1ccc(S(=O)(=O)Nc2ccc3c(c2)C(=O)N([C@H](C)CO)C[C@H](C)[C@@H](CN(C)S(=O)(=O)c2ccc(F)cc2)OCCCC[C@@H](C)O3)cc1,nt,nt,nt,2,nt
COc1ccc(Cc2c(-c3ccco3)nc3c(C)cc(Br)cn23)c(C)c1,-2,2,2,39*,8
SMILES,LEDGF integ inh,TDP2 absorb,ASAP1 inh,CASP6 VEID inh,ARFGAP1 inhibitor
O=C(CSc1cccc[n+]1[O-])Nc1ccc(Br)cc1Br,3,-8,2,-2,-3
CC(C)(C)N(Cc1ccccc1)C(=O)COC(=O)c1ccc([N+](=O)[O-])o1,-1,4,-4,45*,-4
C=CCc1cc(/C=C/c2nc(O)c([N+](=O)[O-])c(=O)[nH]2)cc(OC)c1O,5,8,-8,39*,-10
O=C1c2cccnc2-c2ncccc21,1,-9,-7,nt,-3
C/C(=N\NC(=O)CNC(=O)c1ccco1)c1ccc(Br)cc1,1,13,3,-2,4
Cc1cc(NC(=O)CCC(=O)N(CC(=O)NCC2CCCO2)c2cccc(F)c2)no1 (stereo unspecified),41*,-8,-4,2,0
CS(=O)(=O)c1sc2nc(-c3cccs3)cc(-c3ccccc3)c2c1N,20*,-1,1,nt,-3
Nc1nc(Sc2ccc([N+](=O)[O-])c3nonc23)c2[nH]cnc2n1,5,1,-9,72*,17
Cc1ccc(NC(=O)c2cc(S(=O)(=O)NCC3CCCO3)ccc2F)cc1 (stereo unspecified),1,-2,-13,43*,0
O=C([C@H]1[C@H](CO)[C@H]2Cn3c(cccc3=O)[C@H]2N1Cc1cc(F)ccc1F)N1CCOCC1,nt,nt,nt,37*,nt
O=C1Nc2cc(C(=O)NCCN3CCCCCC3)ccc2S/C1=C\c1ccccc1,2,6,3,99*,6
COC(=O)CN1C(=O)COc2ccc(S(=O)(=O)N3CCCCC3)cc21,-2,4,-4,52*,4
COc1ccc2c(c1)c(=O)oc1cc(OCC(=O)N3CCCC(C)C3)ccc12 (stereo unspecified),0,-9,41*,nt,43*
COc1ccc(S(=O)(=O)N2CCN(CC(=O)c3ccc(O)c(O)c3)CC2)cc1,61*,15,0,nt,-2
C=CCOCCn1[nH]c2ccccc2c1=O,2,0,10,-4,3
CCCNC(=O)c1ccccc1NC(=O)c1ccc2c(=O)n3c(nc2c1)CCC3,2,0,1,2,10
O=C(NCCc1ccccc1)c1cccc2c(-c3ccc(F)c(F)c3)coc12,-1,-4,3,45*,3

# Screens (PubChem BioAssay)
